Measured values from ChEMBL document CHEMBL4422685, “Design, synthesis and evaluation of a series of 5-methoxy-2,3-naphthalimide derivatives as AcrB inhibitors for the reversal of bacterial resistance” (Bioorg Med Chem Lett, 2019).
Calls of active or inactive are those of the source. The rule behind the calls is not given here.

Assays:
[1] = target: T1, Multidrug efflux pump subunit AcrB (Escherichia coli (strain K12)) (UniProt P31224); assay: Inhibition of AcrB in wild-type drug-resistant Escherichia coli […] assessed as potentiation of chloramphenicol-induced antimicrobial activity by measuring chloramphenicol MIC at 128 ug/ml by checkerboard titration method (Rvb =16 ug/ml)
T1 sequence (whole entry): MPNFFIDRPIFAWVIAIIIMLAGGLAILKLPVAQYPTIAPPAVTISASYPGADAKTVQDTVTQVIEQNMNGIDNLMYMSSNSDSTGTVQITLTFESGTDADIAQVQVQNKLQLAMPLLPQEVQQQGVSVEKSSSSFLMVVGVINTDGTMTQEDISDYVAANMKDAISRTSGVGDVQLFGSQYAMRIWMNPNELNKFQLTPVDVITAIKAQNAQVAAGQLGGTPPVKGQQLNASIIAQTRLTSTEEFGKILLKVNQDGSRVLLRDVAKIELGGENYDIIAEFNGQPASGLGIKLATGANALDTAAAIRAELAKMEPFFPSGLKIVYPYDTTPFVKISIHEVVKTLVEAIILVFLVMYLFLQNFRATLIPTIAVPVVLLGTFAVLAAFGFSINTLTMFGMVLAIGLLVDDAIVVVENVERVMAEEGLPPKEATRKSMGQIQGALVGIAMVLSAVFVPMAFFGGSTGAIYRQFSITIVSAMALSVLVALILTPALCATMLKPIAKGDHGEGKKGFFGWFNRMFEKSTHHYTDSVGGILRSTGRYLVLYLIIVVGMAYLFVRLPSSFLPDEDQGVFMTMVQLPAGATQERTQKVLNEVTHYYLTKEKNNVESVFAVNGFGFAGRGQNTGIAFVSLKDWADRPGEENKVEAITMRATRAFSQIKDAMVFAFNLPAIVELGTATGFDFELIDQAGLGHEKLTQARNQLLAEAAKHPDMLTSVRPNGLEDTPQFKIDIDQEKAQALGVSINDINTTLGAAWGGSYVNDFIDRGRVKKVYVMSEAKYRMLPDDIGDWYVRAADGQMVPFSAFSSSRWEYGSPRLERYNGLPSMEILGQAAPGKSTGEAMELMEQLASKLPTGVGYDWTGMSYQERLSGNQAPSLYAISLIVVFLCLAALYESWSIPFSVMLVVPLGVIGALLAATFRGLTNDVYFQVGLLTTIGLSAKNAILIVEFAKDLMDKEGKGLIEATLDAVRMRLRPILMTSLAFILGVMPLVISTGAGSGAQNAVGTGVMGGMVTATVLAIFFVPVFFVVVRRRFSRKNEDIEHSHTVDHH

[2] = target: T1, Multidrug efflux pump subunit AcrB (Escherichia coli (strain K12)); assay: Inhibition of AcrB in wild-type drug-resistant Escherichia coli […] assessed as potentiation of erythromycin-induced antimicrobial activity by measuring erythromycin MIC at 64 ug/ml by checkerboard titration method (reference value: 64 ug/ml)
[3] = target: T1, Multidrug efflux pump subunit AcrB (Escherichia coli (strain K12)); assay: Inhibition of AcrB in wild-type drug-resistant Escherichia coli […] assessed as potentiation of tetraphenyl phosphonium chloride-induced antimicrobial activity by measuring tetraphenyl phosphonium chloride MIC at 64 ug/ml by checkerboard titration method (reference value: 1024 ug/ml)
[4] = target: T1, Multidrug efflux pump subunit AcrB (Escherichia coli (strain K12)); assay: Inhibition of AcrB in wild-type drug-resistant Escherichia coli […] assessed as potentiation of levofloxacin-induced antimicrobial activity by measuring levofloxacin MIC at 32 ug/ml by checkerboard titration method (reference value: 0.063 ug/ml)
[5] = target: T1, Multidrug efflux pump subunit AcrB (Escherichia coli (strain K12)); assay: Inhibition of AcrB in wild-type drug-resistant Escherichia coli […] assessed as potentiation of levofloxacin-induced antimicrobial activity by measuring levofloxacin MIC at 128 ug/ml by checkerboard titration method (reference value: 0.063 ug/ml)
[6] = test system: Escherichia coli; assay: Induction of Escherichia coli outer membrane permeabilization assessed as increase in nitrocefin hydrolysis at 128 ug/ml by spectroscopic method; assay type: organism-based
[7] = target: T1, Multidrug efflux pump subunit AcrB (Escherichia coli (strain K12)); assay: Inhibition of AcrB in wild-type drug-resistant Escherichia coli […] assessed as reduction in glucose-induced nile red efflux at 100 uM by fluorescence assay
Summary of the method: (§1)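 E. coli cells (wild-type resistant with active pump, acrB-deleted, or wild-type plus compound) preloaded with Nile Red before fluorescence recording. Efflux triggered at 100 s by adding 0.2% glucose. Fluorescence traces followed; experiments with different cell batches on three different days.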

[8] = target: T1, Multidrug efflux pump subunit AcrB (Escherichia coli (strain K12)); assay: Inhibition of AcrB in wild-type drug-resistant Escherichia coli […] assessed as reduction in glucose-induced nile red efflux at 50 uM by fluorescence assay; summary of the method: as §1
[9] = test system: HeLa; assay: Cytotoxicity against human HeLa cells after 48 hrs by MTT assay; assay type: cell-based
Summary of the method: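 MTT-based viability assay on human cervical cancer HeLa cells, 48 h exposure; IC50 derived.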

[10] = target: T1, Multidrug efflux pump subunit AcrB (Escherichia coli (strain K12)); assay: Inhibition of AcrB in wild-type drug-resistant Escherichia coli […] assessed as reduction in glucose-induced nile red efflux at 500 uM by fluorescence assay; summary of the method: as §1
[11] = target: T1, Multidrug efflux pump subunit AcrB (Escherichia coli (strain K12)); assay: Inhibition of AcrB in wild-type drug-resistant Escherichia coli […] assessed as reduction in glucose-induced nile red efflux at 200 uM by fluorescence assay; summary of the method: as §1
[12] = test system: Escherichia coli; assay: Induction of Escherichia coli outer membrane permeabilization assessed as increase in nitrocefin hydrolysis at 32 ug/ml by spectroscopic method; assay type: organism-based
[13] = test system: Escherichia coli; assay: Induction of Escherichia coli outer membrane permeabilization assessed as increase in nitrocefin hydrolysis at 8 ug/ml by spectroscopic method; assay type: organism-based
[14] = test system: Escherichia coli; assay: Disruption of Escherichia coli inner membrane integrity at 8 ug/ml after 10 mins by DiOC2(3) probe based fluorescence assay; assay type: ADME, organism-based; conditions: in vivo
Summary of the method: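 Bacterial suspensions pre-exposed to compound for 10 min, then DiOC2(3) added and fluorescence followed to plateau. Cells re-energized with 0.5% glucose; membrane potential (inside negative) read as fluorescence rise to plateau, then collapsed with the proton ionophore CCCP. Untreated cells run alongside.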

[15] = target: T1, Multidrug efflux pump subunit AcrB (Escherichia coli (strain K12)); assay: Inhibition of AcrB in wild-type drug-resistant Escherichia coli […] assessed as potentiation of levofloxacin-induced antimicrobial activity by fold reduction in levofloxacin MIC at 16 to 32 ug/ml by checkerboard titration method relative to levofloxacin alone
[16] = target: T1, Multidrug efflux pump subunit AcrB (Escherichia coli (strain K12)); assay: Inhibition of AcrB in wild-type drug-resistant Escherichia coli […] assessed as reduction in glucose-induced nile red efflux at 100 to 200 uM by fluorescence assay; summary of the method: as §1

In the case of `COc1cccc2cc3c(cc12)C(=O)N(Cc1ccccc1)C3=O`, the MIC [1] is reported as 8 µg/mL, the MIC [2] is reported as 32 µg/mL and the MIC [3] is reported as 1020 µg/mL. The MIC [4] was 0.063 µg/mL, the MIC [5] was 0.063 µg/mL and the Activity [6] was “Non-Toxic”. For the same compound, the inhibition [7] was “Active”.
Compound `CCc1ccccc1N1C(=O)c2cc3cccc(OC)c3cc2C1=O` has an MIC [1] of 8 µg/mL, an MIC [2] of 64 µg/mL and an MIC [3] of 1020 µg/mL. The MIC [4] was 0.0313 µg/mL, the MIC [5] was 0.0313 µg/mL and the inhibition [8] was “Active”. For the same compound, the Activity [6] was “Non-Toxic” and the IC50 [9] was over 64 µg/mL.
Work on `COc1cccc2cc3c(cc12)C(=O)N(C)C3=O` yielded an MIC [1] of 16 µg/mL, an MIC [2] of 32 µg/mL and an MIC [3] of 1020 µg/mL. The MIC [4] was 0.0313 µg/mL, the MIC [5] was 0.0313 µg/mL and the inhibition [10] was 100%. The inhibition [11] was “Active” and the Activity [12] was “Non-Toxic”.
`COc1cccc2cc3c(cc12)C(=O)N(C(C)C)C3=O` showed an MIC [1] of 8 µg/mL, an MIC [2] of 32 µg/mL and an MIC [3] of 1020 µg/mL. For the same compound, the MIC [4] was 0.063 µg/mL, the MIC [5] was 0.0313 µg/mL and the inhibition [10] was 100%. For the same compound, the Activity [6] was “Non-Toxic” and the inhibition [11] was “Active”.
Work on `COc1cccc2cc3c(cc12)C(=O)N(c1ccccc1Cl)C3=O` yielded an MIC [1] of 16 µg/mL, an MIC [2] of 64 µg/mL and an MIC [3] of 1020 µg/mL. For the same compound, the MIC [4] was 0.063 µg/mL, the MIC [5] was 0.063 µg/mL and the inhibition [8] was “Active”. For the same compound, the Activity [6] was “Non-Toxic”.
`CCCCCCN1C(=O)c2cc3cccc(OC)c3cc2C1=O` was tested, and the MIC [1] was 8 µg/mL, the MIC [2] was 16 µg/mL and the MIC [3] was 512 µg/mL. For the same compound, the MIC [4] was 0.063 µg/mL, the MIC [5] was 0.0313 µg/mL and the inhibition [8] was 100%. For the same compound, the Activity [6] was “Non-Toxic”.
`COc1ccc(CN2C(=O)c3cc4cccc(OC)c4cc3C2=O)cc1` was tested, and the MIC [1] was 16 µg/mL, the MIC [2] was 32 µg/mL and the MIC [3] was 1020 µg/mL. The MIC [4] was 0.063 µg/mL, the MIC [5] was 0.063 µg/mL and the inhibition [7] was “Active”. For the same compound, the Activity [13] was “Non-Toxic” and the Activity [14] was “Non-Toxic”.
For `CCCCCN1C(=O)c2cc3cccc(OC)c3cc2C1=O`, the MIC [1] was 4 µg/mL, the MIC [2] was 32 µg/mL and the MIC [3] was 1020 µg/mL. For the same compound, the MIC [4] was 0.063 µg/mL, the MIC [5] was 0.0313 µg/mL and the Activity [6] was “Non-Toxic”. For the same compound, the inhibition [7] was “Active” and the IC50 [9] was over 64 µg/mL.
For `COc1ccccc1CN1C(=O)c2cc3cccc(OC)c3cc2C1=O`, the MIC [1] was 16 µg/mL, the MIC [2] was 64 µg/mL and the MIC [3] was 1020 µg/mL. It also gave an MIC [4] of 0.0039 µg/mL, an MIC [5] of 0.0019 µg/mL and a fold change (FC) [15] of 16. For the same compound, the Activity [6] was “Non-Toxic”, the inhibition [7] was “Active” and the IC50 [9] was over 64 µg/mL.
Compound `COc1cccc2cc3c(cc12)C(=O)N(C1CCCC1)C3=O` has an MIC [1] of 16 µg/mL, an MIC [2] of 16 µg/mL and an MIC [3] of 1020 µg/mL. The MIC [4] was 0.063 µg/mL, the MIC [5] was 0.063 µg/mL and the inhibition [16] was “inactive”. For the same compound, the Activity [6] was “Non-Toxic”.
